# Experimental data as given in ChEMBL document CHEMBL1128543, “Computer-aided design and synthesis of 5-substituted tryptamines and their pharmacology at the 5-HT1D receptor: discovery of compounds with potential anti-migraine properties” (J Med Chem, 1995).
# Assays:
# [1] = target: 5-hydroxytryptamine receptor 1D (Homo sapiens) (UniProt P28221); assay: The compound was tested for intrinsic activity against 5-HT1D receptor; conditions: Oryctolagus cuniculus
# Method in brief: (§1)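 Rabbit saphenous vein rings (male New Zealand White; 4–5 mm) mounted on tungsten wires in Krebs–Henseleit buffer, pH 7.4, 37 °C, gassed with 95% O2/5% CO2, at 2 g passive force. Pretreated for 30 min with pargyline (500 μM) and phenoxybenzamine (0.3 μM), then washed. Cumulative 5-HT curve, then after 60 min a test agonist curve. Potency is p[A50]; α is test maximum/5-HT maximum; n ≥ 3.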
# [2] = target: 5-hydroxytryptamine receptor 1D (Homo sapiens) (UniProt P28221); assay: The compound was tested for binding affinity against 5-HT1D receptor; conditions: Oryctolagus cuniculus; method in brief: as §1
# [3] = target: Serotonin 3 (5-HT3) receptor (Homo sapiens) (UniProt P46098+A5X5Y0+O95264+Q70Z44+Q8WXA8); assay: Binding affinity against 5-hydroxytryptamine 3 receptor […]; type: cell-based; conditions: Oryctolagus cuniculus
# [4] = target: Adrenergic receptor alpha-1 (Homo sapiens) (UniProt P35348+P25100+P35368); assay: Binding affinity against Alpha-1 adrenergic receptor using rabbit saphenous vein assay.; type: tissue-based; conditions: Oryctolagus cuniculus, target entry is the homologue from another species
# [5] = target: Beta-2 adrenergic receptor (Canis lupus familiaris) (UniProt P54833); assay: Binding affinity towards Beta adrenergic receptor
# Beta-2 adrenergic receptor (Canis lupus familiaris), sequence (P54833 whole entry, looked up): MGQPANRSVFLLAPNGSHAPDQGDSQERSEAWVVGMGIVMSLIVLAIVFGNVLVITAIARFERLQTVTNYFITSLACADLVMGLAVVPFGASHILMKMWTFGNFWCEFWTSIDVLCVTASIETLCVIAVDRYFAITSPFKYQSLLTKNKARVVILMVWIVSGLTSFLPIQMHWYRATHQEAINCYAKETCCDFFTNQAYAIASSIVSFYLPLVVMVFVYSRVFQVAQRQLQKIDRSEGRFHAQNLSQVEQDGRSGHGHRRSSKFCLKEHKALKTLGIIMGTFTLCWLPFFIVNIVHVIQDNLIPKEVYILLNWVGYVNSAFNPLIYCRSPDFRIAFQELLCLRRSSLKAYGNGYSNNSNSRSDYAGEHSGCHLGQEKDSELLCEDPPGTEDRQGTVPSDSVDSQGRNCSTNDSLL
# D(1A) dopamine receptor = D(1A) dopamine receptor (Rattus norvegicus, UniProt P18901); assay: Binding affinity against dopamine receptor D1 in rat striatum using [3H]SCH-23390 as radioligand; type: tissue-based
# D(1A) dopamine receptor, sequence (P18901 whole entry): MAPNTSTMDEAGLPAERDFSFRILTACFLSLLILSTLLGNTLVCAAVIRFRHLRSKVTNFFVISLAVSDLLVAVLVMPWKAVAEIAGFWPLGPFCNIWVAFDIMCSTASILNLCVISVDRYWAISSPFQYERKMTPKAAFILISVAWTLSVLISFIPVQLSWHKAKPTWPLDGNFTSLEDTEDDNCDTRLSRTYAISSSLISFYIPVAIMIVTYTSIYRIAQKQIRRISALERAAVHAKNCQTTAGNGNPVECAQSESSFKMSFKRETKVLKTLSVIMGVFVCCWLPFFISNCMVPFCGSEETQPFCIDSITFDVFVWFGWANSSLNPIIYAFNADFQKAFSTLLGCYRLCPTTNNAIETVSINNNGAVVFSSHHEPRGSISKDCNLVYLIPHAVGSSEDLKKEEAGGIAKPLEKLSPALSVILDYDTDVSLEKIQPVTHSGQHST
# Method in brief: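 Displacement of [³H]SCH23390 (0.3 nM, about K_D) from rat striatum homogenate, with test compounds run in duplicate over a wide range. Incubation was 30 min at 27 °C in 50 mM Tris-HCl with 5 mM CaCl₂, 0.1% w/v ascorbate and 10 mM pargyline. Assays were filtered and washed with ice-cold buffer, and bound label was counted by scintillation. Results are pK_i or pIC₅₀, n ≥ 3.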
# [6] = target: D(1A) dopamine receptor (Homo sapiens) (UniProt P21728); assay: Binding affinity was evaluated by Dopamine receptor D1 agonism in the calf striatum by displacing SCH 23390; type: tissue-based; conditions: Oryctolagus cuniculus
# D(1A) dopamine receptor (Homo sapiens), sequence (P21728 whole entry): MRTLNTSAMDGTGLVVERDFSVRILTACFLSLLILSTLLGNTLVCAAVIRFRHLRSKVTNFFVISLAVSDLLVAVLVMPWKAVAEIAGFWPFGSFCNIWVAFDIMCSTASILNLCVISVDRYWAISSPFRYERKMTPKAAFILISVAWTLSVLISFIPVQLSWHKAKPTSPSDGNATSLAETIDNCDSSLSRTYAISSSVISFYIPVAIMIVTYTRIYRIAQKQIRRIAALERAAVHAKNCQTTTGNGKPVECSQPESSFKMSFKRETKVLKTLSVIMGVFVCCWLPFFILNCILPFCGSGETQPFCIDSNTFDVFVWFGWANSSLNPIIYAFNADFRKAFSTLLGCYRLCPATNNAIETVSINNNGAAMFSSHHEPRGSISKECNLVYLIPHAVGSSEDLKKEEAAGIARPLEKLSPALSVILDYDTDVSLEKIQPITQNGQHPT
# D(2) dopamine receptor = D(2) dopamine receptor (Rattus norvegicus, UniProt P61169); assay: Binding affinity against Dopamine receptor D2 in rat striatum using [3H]-spiperone as radioligand; type: tissue-based
# D(2) dopamine receptor, sequence (P61169 whole entry): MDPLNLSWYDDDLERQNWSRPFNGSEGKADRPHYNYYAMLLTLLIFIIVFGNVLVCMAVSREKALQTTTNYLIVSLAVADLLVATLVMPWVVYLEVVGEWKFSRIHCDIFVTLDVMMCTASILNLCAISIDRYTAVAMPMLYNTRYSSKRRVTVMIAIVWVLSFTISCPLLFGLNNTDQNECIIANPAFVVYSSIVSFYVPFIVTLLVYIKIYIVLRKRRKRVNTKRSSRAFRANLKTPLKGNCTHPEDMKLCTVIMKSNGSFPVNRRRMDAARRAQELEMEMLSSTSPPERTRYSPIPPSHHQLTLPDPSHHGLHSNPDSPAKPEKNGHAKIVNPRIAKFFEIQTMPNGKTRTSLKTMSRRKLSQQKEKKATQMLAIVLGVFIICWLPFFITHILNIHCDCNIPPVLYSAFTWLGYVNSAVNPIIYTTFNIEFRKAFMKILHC
# Method in brief: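 Incubation was 30 min at 27 °C in Tris-HCl 50 mM/CaCl₂ 5 mM/0.1% ascorbate/10 mM pargyline buffer. Bound and free label were separated by filtration and counted by liquid scintillation. pK_i or pIC₅₀ is the mean of n ≥ 3.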
# [7] = target: Histamine H2 receptor (Homo sapiens) (UniProt P25021); assay: Binding affinity against H2 receptor using rabbit saphenous vein assay.; type: tissue-based; conditions: Oryctolagus cuniculus, target entry is the homologue from another species
# Histamine H2 receptor (Homo sapiens), sequence (P25021 whole entry): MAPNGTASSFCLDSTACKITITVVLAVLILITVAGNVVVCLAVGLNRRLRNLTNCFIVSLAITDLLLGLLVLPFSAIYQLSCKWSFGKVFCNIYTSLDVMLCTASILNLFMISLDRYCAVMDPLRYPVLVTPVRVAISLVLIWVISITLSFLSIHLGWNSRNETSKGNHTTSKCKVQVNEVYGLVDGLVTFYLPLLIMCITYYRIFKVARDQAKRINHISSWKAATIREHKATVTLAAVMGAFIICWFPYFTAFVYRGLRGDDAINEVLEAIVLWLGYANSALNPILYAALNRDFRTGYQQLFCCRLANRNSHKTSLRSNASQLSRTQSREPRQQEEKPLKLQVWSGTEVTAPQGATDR
# [8] = target: T1, Muscarinic acetylcholine receptor M2 (Homo sapiens) (UniProt P08172); assay: Binding affinity against Muscarinic acetylcholine receptor M2 using rabbit saphenous vein assay.; type: tissue-based; conditions: Oryctolagus cuniculus, target entry is the homologue from another species
# T1 sequence (whole entry): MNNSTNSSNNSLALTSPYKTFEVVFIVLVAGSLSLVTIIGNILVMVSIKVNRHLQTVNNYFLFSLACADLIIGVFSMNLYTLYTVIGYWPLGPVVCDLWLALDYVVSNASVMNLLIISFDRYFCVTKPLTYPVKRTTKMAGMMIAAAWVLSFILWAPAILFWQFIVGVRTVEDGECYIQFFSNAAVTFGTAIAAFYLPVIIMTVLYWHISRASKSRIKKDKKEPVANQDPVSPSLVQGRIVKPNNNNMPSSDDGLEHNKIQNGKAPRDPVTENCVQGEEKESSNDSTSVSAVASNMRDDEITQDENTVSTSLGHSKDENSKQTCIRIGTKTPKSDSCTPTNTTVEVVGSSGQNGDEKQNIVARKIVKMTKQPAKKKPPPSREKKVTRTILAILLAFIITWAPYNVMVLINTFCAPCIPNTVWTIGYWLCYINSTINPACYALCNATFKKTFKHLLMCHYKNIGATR
# [9] = target: Muscarinic acetylcholine receptor M3 (Homo sapiens) (UniProt P20309); assay: Binding affinity against Muscarinic acetylcholine receptor M3 using rabbit saphenous vein assay.; type: tissue-based; conditions: Oryctolagus cuniculus, target entry is the homologue from another species
# Muscarinic acetylcholine receptor M3 (Homo sapiens), sequence (P20309 whole entry, looked up): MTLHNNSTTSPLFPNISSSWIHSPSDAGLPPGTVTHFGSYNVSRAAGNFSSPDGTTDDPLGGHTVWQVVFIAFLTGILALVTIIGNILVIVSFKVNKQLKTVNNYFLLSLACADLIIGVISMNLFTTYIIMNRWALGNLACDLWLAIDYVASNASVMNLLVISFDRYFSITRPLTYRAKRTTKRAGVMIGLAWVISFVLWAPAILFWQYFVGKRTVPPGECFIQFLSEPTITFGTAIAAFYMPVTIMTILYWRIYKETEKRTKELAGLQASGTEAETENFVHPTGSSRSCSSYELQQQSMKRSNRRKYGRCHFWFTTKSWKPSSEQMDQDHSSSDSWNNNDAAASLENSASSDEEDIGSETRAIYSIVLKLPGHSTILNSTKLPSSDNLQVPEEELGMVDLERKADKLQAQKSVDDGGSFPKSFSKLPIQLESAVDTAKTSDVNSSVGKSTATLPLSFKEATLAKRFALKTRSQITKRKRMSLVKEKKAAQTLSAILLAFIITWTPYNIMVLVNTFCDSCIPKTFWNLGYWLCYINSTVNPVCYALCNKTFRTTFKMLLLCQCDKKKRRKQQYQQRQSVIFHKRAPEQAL
# [10] = target: 5-hydroxytryptamine receptor 2A (Homo sapiens) (UniProt P28223); conditions: Oryctolagus cuniculus
# 5-hydroxytryptamine receptor 2A (Homo sapiens), sequence (P28223 whole entry): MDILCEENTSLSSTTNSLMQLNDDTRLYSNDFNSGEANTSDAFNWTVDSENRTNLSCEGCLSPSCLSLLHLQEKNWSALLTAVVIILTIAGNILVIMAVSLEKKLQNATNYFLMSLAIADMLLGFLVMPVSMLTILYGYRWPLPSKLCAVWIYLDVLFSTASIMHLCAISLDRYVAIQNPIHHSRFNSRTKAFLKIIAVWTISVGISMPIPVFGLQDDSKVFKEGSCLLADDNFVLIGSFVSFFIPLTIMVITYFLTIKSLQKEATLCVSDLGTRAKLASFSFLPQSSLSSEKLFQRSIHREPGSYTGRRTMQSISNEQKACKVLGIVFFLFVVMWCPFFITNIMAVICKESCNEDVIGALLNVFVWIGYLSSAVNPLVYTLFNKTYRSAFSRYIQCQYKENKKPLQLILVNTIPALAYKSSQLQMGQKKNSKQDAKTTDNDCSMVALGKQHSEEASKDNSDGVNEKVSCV
# [11] = target: Adrenergic receptor alpha-2 (Homo sapiens) (UniProt P08913+P18825+P18089); conditions: Oryctolagus cuniculus; Saphenous vein
# 5-hydroxytryptamine receptor 1D (Homo sapiens), sequence (P28221 whole entry): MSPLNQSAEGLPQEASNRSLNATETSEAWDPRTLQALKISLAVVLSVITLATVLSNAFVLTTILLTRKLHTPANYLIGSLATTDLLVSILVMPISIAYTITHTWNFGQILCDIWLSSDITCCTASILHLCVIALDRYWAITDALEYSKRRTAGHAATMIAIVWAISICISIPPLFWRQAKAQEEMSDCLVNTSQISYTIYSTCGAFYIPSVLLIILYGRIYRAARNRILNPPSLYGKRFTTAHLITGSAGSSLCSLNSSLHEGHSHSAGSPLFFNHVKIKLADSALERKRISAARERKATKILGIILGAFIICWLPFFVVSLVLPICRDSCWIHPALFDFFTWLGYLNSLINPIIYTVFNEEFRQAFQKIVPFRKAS
smiles,measurement,setting,value
CN(C)CCc1c[nH]c2ccc(C[C@H]3COC(=O)N3)cc12 [ZOLMITRIPTAN],Intrinsic activity,[1],0.77
same,p[A50],[2],6.8
same,p[A50],[3],< 4.5
same,p[A50],[4],< 4
same,p[A50],[5],< 4
same,Kd,D(1A) dopamine receptor,0.3 nM
same,p[A50],[6],< 4
same,Kd,D(2) dopamine receptor,0.04 nM
same,p[A50],[7],< 4.5
same,p[A50],[8],< 4.5
same,p[A50],[9],< 4.5
same,p[A50],[10],6.6
same,p[A50],[11],4.1
